Active and inactive are the calls of the source. The calls are words filed in the database; no cut-off is given here.
Legend:
[1] = molecular target: Dopamine receptor (Rattus norvegicus) (UniProt P25115+P19020+P30729+P18901+P61169); assay: Inhibitory binding activity against dopamine receptor in rat striatal membranes using [3H]HAL as the radioligand.; assay type: cell membranes; parameters: concentration or dose not given beside the values; conditions: Striatum; Membrane; concentration not given here
Summary of the method: (§1)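 [3H]Haloperidol displacement from rat striatal DA receptors, run in duplicate. IC50 obtained by nonlinear regression from four to five concentrations.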

[2] = system: Mus musculus; assay: Inhibition of mouse intraperitoneally.; assay type: functional; conditions: ip
Summary of the method: (§2)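 Inhibition of exploratory locomotor activity, scored together with motor coordination (ataxia). ED50 generated from four to five doses, with 5–12 animals per dose.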

[3] = system: Rattus norvegicus; assay: Compound tested for its effective dose to inhibit rat locomotor activity after sc administration of the compound.; assay type: functional
Summary of the method: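 Rats dosed sc, with locomotor activity recorded for 30 min immediately after dosing. ED50 generated from four to five doses using 5–12 animals per dose, reported with ±95% confidence limits.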

[4] = system: Rattus norvegicus; assay: Compound tested for % inhibition of DA neuronal firing at an intraperitoneal dose of 2.5 mg/kg.; assay type: functional; conditions: ip
[5] = system: Mus musculus; assay: Compound was tested for inhibition of mouse locomotor activity after being administered intraperitoneally.; conditions: ip
[6] = system: Rattus norvegicus; assay: Percentage of rats showing signs of stereotyped behavior at 0.3 mg/kg subcutaneous dose and animals observed for 60 min postdose.; assay type: functional
[7] = system: Rattus norvegicus; assay: Compound tested for % reversal of DOPA accumulation at an intraperitoneal dose of 30 mg/kg.; assay type: functional
Summary of the method: (§3)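 Rats dosed 1 h before sacrifice, with GBL (750 mg/kg ip) at 30 min and NSD 1015 (100 mg/kg ip) at 25 min before sacrifice. Striatal DOPA measured by HPLC with electrochemical detection. Value is percent reversal of the GBL-induced DOPA rise.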

[8] = system: Rattus norvegicus; assay: Compound tested for its effect on reversal of 6-OHDA induced depression in rats after sc administration.; assay type: functional
Summary of the method: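 Rats lesioned at least 1 month earlier with 6-OHDA (20 μg icv) plus pargyline (50 mg/kg ip) and desipramine (25 mg/kg ip), giving about 90% brain DA depletion. Drug given sc, then locomotor activity recorded for 30 min from dosing. ED200 estimated from three or four doses, six rats per dose.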

[9] = system: Rattus norvegicus; assay: Effect on DOPA accumulation level at an intraperitoneal dose of 0.5 mg/kg in rat; assay type: functional
[10] = molecular target: Dopamine receptor; assay: Compound was tested for inhibitory binding activity against Dopamine receptor in rat striatal membranes using [3H]HAL as the radioligand.; assay type: cell membranes, Striatum, Membrane; summary of the method: as §1
[11] = system: Rattus norvegicus; assay: Compound tested for % reversal of DOPA accumulation at an intraperitoneal dose of 30 mg/kg; Inactive; assay type: functional, organism-based; parameters: dose 30 mg/kg; summary of the method: as §3
[12] = system: Rattus norvegicus; assay: Inhibition of rat locomotor activity after being administered perorally.; assay type: functional; conditions: po; summary of the method: as §2
[13] = system: Rattus norvegicus; assay: Percentage of rats showing signs of stereotyped behavior at 55 mg/kg peroral dose and followed 1 hr later by 10 mg/kg sc of SKF-38393 and animals observed for 60 min postdose before being; assay type: functional
Summary of the method: (§4)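 Naive rats, six per dose, received compound, then SKF 38393 (10 mg/kg sc) 1 h later. They were rated for repetitive rearing, head-swaying, sniffing, licking and gnawing of at least 5 s duration. Result given as the percentage of rats showing stereotypy.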

[14] = system: Rattus norvegicus; assay: Percentage of rats showing signs of stereotyped behavior at 110 mg/kg peroral dose and animals observed for 60 min postdose.; assay type: functional; conditions: route oral
[15] = system: Rattus norvegicus; assay: Percentage of rats showing signs of stereotyped behavior at 30 mg/kg peroral dose and animals observed for 60 min postdose.; assay type: functional; conditions: route oral
[16] = system: Rattus norvegicus; assay: Percentage of rats showing signs of stereotyped behavior at 15 mg/kg peroral dose and followed 1 hr later by 10 mg/kg sc of SKF-38393 and animals observed for 60 min postdose before being; assay type: functional
Summary of the method: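 Part 2: oral dose given to naive rats, six per dose, followed 1 h later by SKF 38393 (10 mg/kg sc). Stereotypy (repetitive rearing, head-swaying, sniffing, licking, gnawing lasting ≥5 s) rated over 60 min. Reported as percent of rats affected.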

[17] = system: Rattus norvegicus; assay: Compound tested for % reversal of DOPA accumulation at an intraperitoneal dose of 30 mg/kg. Negative value in parenthesis indicates further % increase in DOPA levels over GBL-induced increase.; assay type: functional; summary of the method: as §3
[18] = system: Rattus norvegicus; assay: Effect on DOPA accumulation level at an intraperitoneal dose of 30 mg/kg in rat.; assay type: functional
[19] = system: Rattus norvegicus; assay: Compound was tested for inhibition of […] locomotor activity after being administered perorally.; assay type: functional; conditions: po
Summary of the method: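 Mice dosed orally and scored for inhibition of exploratory locomotor activity, with motor coordination (ataxia) also checked. ED50 generated from four to five doses using 5–12 animals per dose.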

[20] = system: Rattus norvegicus; assay: Percentage of rats showing signs of stereotyped behavior at 30 mg/kg peroral dose and followed 1 hr later by 10 mg/kg sc of SKF-38393 and animals observed for 60 min postdose before being; assay type: functional; summary of the method: as §4
[21] = Compound tested for its liability for extrapyramidal side effects (EPS) in terms of no. of animals showing signs of EPS/no. of animals tested upon peroral administration at a dose of 2.5 mg/Kg; 3/3; assay type: functional
[22] = Compound was tested for its inhibition of Sidman avoidance after peroral administration in Squirrel monkeys.; assay type: functional; conditions: po
Summary of the method: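 Sidman avoidance in mature squirrel monkeys, oral dosing. ED50 ± SEM generated from three doses, four animals per dose.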

[23] = system: Rattus norvegicus; assay: Percentage of rats showing signs of stereotyped behavior at 30 mg/kg subcutaneous dose and followed 1 hr later by 10 mg/kg sc of SKF-38393 and animals observed for 30 min postdose before being; assay type: functional; summary of the method: as §4
[24] = system: Rattus norvegicus; assay: Percentage of rats showing signs of stereotyped behavior at 30 mg/kg subcutaneous dose and animals observed for 30 min postdose.; assay type: functional

## O=C1CN(CCCOc2ccc3c(=O)ccoc3c2)CC(=O)N1c1ccccc1
[1]
  inhibition: 0%
[2]
  ED50: > 30 mg/kg

## CN1CCc2cccc3c2[C@H]1Cc1ccc(O)c(O)c1-3 [APOMORPHINE]
[3]
  ED50: 0.03 mg/kg
[4]
  inhibition in vivo at 2.5 mg/kg: 100%
[5]
  ED50: > 30 mg/kg
[6]
  Animals: 100%
[7]
  Reversal: 104%
[2]
  ED50: 6.4 mg/kg
[8]
  ED200: 0.005 mg/kg

## O=C(CCCN1CCC(O)(c2ccc(Cl)cc2)CC1)c1ccc(F)cc1 [HALOPERIDOL]
[9]
  DOPA level: 2.72 µg/g

## O=c1ccoc2cc(OCCCN3CCCN(c4ccccc4)CC3)ccc12
[10]
  IC50: 0.884 µM
[2]
  ED50: > 30 mg/kg

## O=c1ccoc2cc(OCCCN3CCN(c4ccc(Cl)cc4)CC3)ccc12
[1]
  inhibition: 10%
[11]
  % reversal: inactive

## O=c1ccoc2cc(OCCCN3CCN(c4ccc(Cl)c(Cl)c4)CC3)ccc12
[1]
  inhibition: 23%
[2]
  ED50: 14 mg/kg

## O=c1ccoc2cc(OCCCN3CCc4ccccc4C3)ccc12
[1]
  inhibition: 50%
[2]
  ED50: 30 mg/kg

## Cc1ccc(N2CCN(CCCOc3ccc4c(=O)ccoc4c3)CC2)cc1
[1]
  inhibition: 36%
[11]
  % reversal: inactive

## Cc1ccc(N2CCN(CCCOc3ccc4c(=O)ccoc4c3)CC2)cc1C
[1]
  inhibition: 41%
[7]
  Reversal: -29%

## O=c1ccoc2ccc(OCCCCN3CCN(c4ncccn4)CC3)cc12
[4]
  inhibition in vivo at 2.5 mg/kg: 100%
[10]
  IC50: 0.349 µM
[7]
  Reversal: 100%
[12]
  ED50: 8.2 mg/kg
[2]
  ED50: 3.6 mg/kg

## Cc1cccc(N2CCN(CCCOc3ccc4c(=O)ccoc4c3)CC2)c1
[1]
  inhibition: 38%
[11]
  % reversal: inactive

## O=c1ccoc2cc(OCCCN3CCN(c4cccc(O)c4)CC3)ccc12
[1]
  inhibition: 29%

## COc1ccccc1N1CCN(CCCOc2ccc3c(=O)ccoc3c2)CC1
[1]
  inhibition: 48%

## O=c1ccoc2cc(OCCCN3CC=C(c4ccccc4)CC3)ccc12
[13]
  Animals: 0%
[4]
  inhibition in vivo at 2.5 mg/kg: 90%
[14]
  Animals: 0%
[7]
  Reversal: 54%
[12]
  ED50: 5.5 mg/kg

## O=c1ccoc2ccc(OCCCCN3CCN(c4ccccc4)CC3)cc12
[1]
  inhibition: 73%
[4]
  inhibition in vivo at 2.5 mg/kg: 94%
[15]
  Animals: 0%
[16]
  Animals: 0%
[7]
  Reversal: 84%

## O=c1ccoc2cc(OCCCN3CCN(Cc4ccccc4)CC3)ccc12
[1]
  inhibition: 31%
[2]
  ED50: > 30 mg/kg

## Cc1ccccc1N1CCN(CCCOc2ccc3c(=O)ccoc3c2)CC1
[1]
  inhibition: 29%
[11]
  % reversal: inactive
[12]
  ED50: > 30 mg/kg

## O=c1ccoc2cc(OCCCN3CCN(c4ccccc4Cl)CC3)ccc12
[1]
  inhibition: 59%

## COc1ccc(N2CCN(CCCOc3ccc4c(=O)ccoc4c3)CC2)cc1
[1]
  inhibition: 25%

## O=c1ccoc2cc(OCCCN3CCC(c4ccccc4)CC3)ccc12
[1]
  inhibition: 40%

## Nc1cccc(OCCCN2CCN(c3ccccc3)CC2)c1
[2]
  ED50: 1.3 mg/kg

## O=c1ccoc2cc(OCCCN3CCN(c4cccc(Cl)c4)CC3)ccc12
[17]
  Reversal: -26%
[1]
  inhibition: 35%

## O=c1ccoc2cc(OCCCN3CCN(c4ccc(F)cc4)CC3)ccc12
[17]
  Reversal: -42%
[1]
  inhibition: 24%
[18]
  DOPA level: 1.36 µg/g

## C1=C(c2ccccc2)CCN(CCCCc2c[nH]c3ccccc23)C1
[3]
  ED50: 4.69 mg/kg
[15]
  Animals: 0%
[2]
  ED50: 0.1 mg/kg
[19]
  ED50: 4.8 mg/kg
[8]
  ED200: 0.29 mg/kg
[20]
  Animals: 0%

## CSc1ccc2c(c1)N(CCC1CCCCN1C)c1ccccc1S2 (configuration not stated) [THIORIDAZINE]
[21]
  EPS: 3
[22]
  ED50: 3.9 mg/kg

## Cc1cccc(N2CCN(CCCOc3ccc4c(=O)ccoc4c3)CC2)c1C
[1]
  inhibition: 0%

## O=c1ccoc2cc(OCCCN3CCN(c4cnccn4)CC3)ccc12
[1]
  inhibition: 17%
[2]
  ED50: 26.3 mg/kg

## O=c1ccoc2cc(OCCCN3CCN(c4ccccc4)CC3)ccc12
[1]
  inhibition: 20%
[4]
  inhibition in vivo at 2.5 mg/kg: 68%
[7]
  Reversal: 56%

## O=c1ccoc2cc(OCCCN3CCN(c4ncccn4)CC3)ccc12
[1]
  inhibition: 0%
[12]
  ED50: 15.6 mg/kg
[2]
  ED50: 12.4 mg/kg

## O=c1ccoc2cc(OCCCN3CCc4[nH]c5ccc(F)cc5c4C3)ccc12
[7]
  Reversal: -44%
[12]
  ED50: 5.5 mg/kg
[2]
  ED50: 7.5 mg/kg

## O=c1ccoc2cc(OCCCCN3CCN(c4ccccc4)CC3)ccc12
[1]
  inhibition: 74%
[7]
  Reversal: 63%

## CCN(CCCOc1ccc2c(=O)ccoc2c1)CCCc1ccccc1
[1]
  inhibition: 26%
[2]
  ED50: > 30 mg/kg

## O=c1ccoc2cc(OCCCN3CCC=C(c4ccccc4)C3)ccc12
[10]
  IC50: 0.243 µM
[2]
  ED50: 30.3 mg/kg

## O=c1ccoc2cccc(OCCCN3CCN(c4ccccc4)CC3)c12
[1]
  inhibition: 9%
[11]
  % reversal: inactive
[12]
  ED50: > 30 mg/kg

## CCCN1CCCC(c2ccccc2)C1 (single isomer, unassigned; (+))
[3]
  ED50: 3 mg/kg
[23]
  Animals: 100%
[24]
  Animals: 16%
[8]
  ED200: 0.48 mg/kg

## O=c1ccoc2cc(OCCCN3CCc4c(oc5ccccc45)C3)ccc12
[1]
  inhibition: 8%
[7]
  Reversal: 29%
[12]
  ED50: > 30 mg/kg
[2]
  ED50: 13.5 mg/kg

From ChEMBL document CHEMBL1125728, “Dopamine autoreceptor agonists as potential antipsychotics. 2. (Aminoalkoxy)-4H-1-benzopyran-4-ones” (J Med Chem, 1991)
